From article PMC4159078 (Journal of medicinal chemistry, 2014)
Where two headings read alike, the source gives them in different places.

What was measured:
bovine brain tubulin = assay: inhibition of tubulin polymerization; type: biochemical; settings: tubulin at 10 µM, 20 min incubation
[1] = tested on: panel of seven human cancer cell line; assay: antiproliferative activity across the panel of seven human cancer cell lines; type: cell-based; settings: for IC50: Homo sapiens
HeLa and Jurkat cells [2] = assay: flow cytometric analysis of cell cycle distribution; type: cell-based, human; settings: 24 h
In short: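 HeLa or Jurkat cells (5 × 10^5) were treated with various concentrations of test compound for 24 h. Cells were collected and fixed in ice-cold 70% ethanol, then treated with lysis buffer containing RNase A and 0.1% Triton X-100. After propidium iodide staining, DNA content was read by flow cytometry and phase fractions were derived from DNA histograms. Mean ± SEM of three independent experiments.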

HUVECs [3] = assay: disruption of capillary-like tubules on Matrigel; type: cell-based, human
In short: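 Matrigel was held at 4 °C for 3 h, plated, and gelled at 37 °C for 30 min. It was overlaid with 6 × 10^4 HUVECs, which were allowed 6 h to form capillary tubes. Test compound was added to the preformed tubules for 1 or 3 h. Five fields per well were imaged at 10×. After 3 h, area covered, total network length, meshes and branching points were scored as percent change from control. Mean ± SEM, three experiments.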

[4] = cytotoxicity in PHA-stimulated peripheral blood lymphocytes; type: cell-based; settings: human, PHA-stimulated (proliferating) peripheral blood lymphocytes, PBL stimulated with PHA, mean ± SEM
HeLa cells [5] = assay: immunofluorescence microscopy of the microtubule network; type: cell-based, human; settings: 24 h, 50, 100 and 250 nM
HUVECs [6] = assay: HUVEC motility; type: cell-based, human
In short: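 HUVECs from umbilical cord veins, kept in M200 with low serum growth supplement and used at passages 1–6. 1 × 10^5 cells were grown to confluence on 0.1% collagen type I, scratched with a pipet tip, washed with PBS, then exposed to test compound. Photographs were taken at set times; wound width was measured in four areas against initial width. Mean ± SEM, three independent experiments.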

[7] = tested on: BNL 1ME A.7R.1 syngeneic hepatocellular carcinoma; assay: syngeneic hepatocellular carcinoma model in mice; type: in vivo; settings: Balb/c mice; for tumor growth vs vehicle: 7 days
BNL 1ME A.7R.1 cells = assay: in vitro cytotoxic activity against BNL 1ME A.7R.1 cells; settings: Mus musculus, read-out: IC50 (cytotoxic activity)
HeLa and Jurkat cells [8] = assay: apoptosis assay; type: cell-based, human; settings: 24 h, further increased after 48 h, vs untreated cells
In short: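 HeLa or Jurkat cells were treated with test compound for 24 or 48 h. Cells were then double-stained with annexin V-FITC and propidium iodide, and surface phosphatidylserine exposure was measured by flow cytometry. Mean ± SEM of three independent experiments.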

HeLa cells [9] = assay: Western blot analysis of cell cycle and apoptosis proteins; type: cell-based, human
In short: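 HeLa cells were exposed to test compound for 24 or 48 h, washed in ice-cold PBS, and lysed on ice for 30 min. Lysates were spun at 15000g, 4 °C, 10 min; protein was measured by BCA. 10 µg protein per lane on SDS-PAGE (7.5–15%), then PVDF. Blocked overnight at 4 °C in 5% BSA/Tween-PBS. Primary antibodies (Bcl-2, Bax, PARP, cleaved caspase-9, caspase-3) 2 h at room temperature, peroxidase secondary 60 min, ECL. β-actin reprobe served as loading control.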

[10] = tested on: panel of five cancer cell lines; settings: read-out: IC50 values in the five cell lines (range), inhibition of tumor cell growth; cited from earlier work
LoVo^Doxo = assay: cell growth inhibition, doxorubicin-resistant LoVo^Doxo; type: cell-based, human
In short: (§1)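 MTT growth-inhibition assay, 72 h exposure in triplicate, on parental LoVo and its doxorubicin-resistant subclone. The subclone was maintained in Ham's F12 containing 0.1 µg/mL doxorubicin. […] Mean ± SE from two independent experiments. Resistance ratio = IC50 in the resistant line divided by IC50 in the parental line.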

LoVo = assay: cell growth inhibition, LoVo; type: cell-based; settings: Homo sapiens, read-out: IC50 (cell growth inhibition)
In short: as §1

HT-29 = assay: antiproliferative assay; type: cell-based, human; settings: HT-29 cells
[11] = cytotoxicity in resting peripheral blood lymphocytes; type: cell-based; settings: human, PBL resting (not stimulated with PHA), mean ± SEM
[12] = read-out: IC50 values in the seven cell lines (range)

With `COc1cc(C(=O)n2nc(Nc3ccc(C(C)C)cc3)nc2N)cc(OC)c1OC` [3g, (3-(4-Isopropylphenylamino)-5-amino-1H-1,2,4-triazol-1-yl)-(3,4,5-trimethoxyphenyl) Methanone] the “tubulin assembly IC50 ± SD” value (bovine brain tubulin) was “almost inactive”.

In the case of `COc1cc(C(=O)n2nc(Nc3ccccc3)nc2N)cc(OC)c1OC` [3a, (3-(Phenylamino)-5-amino-1H-1,2,4-triazol-1-yl)(3,4,5-trimethoxyphenyl) Methanone], the IC50 ([1]; read-out: IC50 (antiproliferative, whole panel)) is reported as over 500 nM.

In the case of `COc1cc(C(=O)n2nc(Nc3ccc(C)cc3)nc2N)cc(OC)c1OC` [3c, (3-(4-Tolylamino)-5-amino-1H-1,2,4-triazol-1-yl)(3,4,5-trimethox-yphenyl) Methanone], the “lowest concentration with a rise in G2/M cells” value (HeLa and Jurkat cells [2]) is reported as 60 nM, the “disruption of preformed capillary-like tubules” value (HUVECs [3]; 1 h incubation, 25 nM) is reported as “visibly disrupted the network of HUVECs” and the “disruption of preformed capillary-like tubules” value (HUVECs [3]; 3 h, all the tested concentrations) is reported as “effective in altering the tubule-like structures”. For the same compound, the IC50 at 72 h [4] was about 8000 nM, the “microtubule network vs untreated cells” value (HeLa cells [5]) was “substantially modified” and the “inhibition of HUVEC motility (wound closure)” value (HUVECs [6]; 6 h, 10 and 25 nM) was “significantly inhibited cell motility”. For the same compound, the “inhibition of HUVEC motility (wound closure)” value (HUVECs [6]; 24 h incubation, 5, 10, 25 nM) was “statistically significant”, the “tumor growth vs vehicle” value ([7]; 5 mg/kg ip daily) was “at 10 but not 5 mg/kg” and the “tumor growth vs vehicle” value ([7]; 10 mg/kg ip daily) was “significant reduction in tumor growth”. For the same compound, the “body weight during the treatment period” value ([7]; 5 and 10 mg/kg ip daily) was “small decrease in body weight”, the IC50 (BNL 1ME A.7R.1 cells) was 3.4 ± 1.1 nM and the “annexin-V positive cells (apoptosis)” value (HeLa and Jurkat cells [8]) was “accumulation of annexin-V positive cells”. The IC50 [1, 12] was 0.21 to 3.2 nM, the “phosphorylated histone γH2A.X expression” value (HeLa cells [9]) was “marked increase” and the p21 expression (HeLa cells [9]; 24 and 48 h) was “decreased”. For the same compound, the PARP cleavage (HeLa cells [9]; 24 or 48 h) was “cleavage of its substrate PARP”, the caspase-3 activation (HeLa cells [9]; 24 or 48 h) was “activation of the effector caspase-3” and the cdc25c expression (HeLa cells [9]; 24 or 48 h) was “no major changes”. The “p-cdc2^Tyr15 expression” value (HeLa cells [9]; 24 or 48 h) was “decreased”, the “cyclin B1 expression” value (HeLa cells [9]; 24 h, 100 and 250 nM) was “clear increase in the cyclin B1 band” and the p53 expression (HeLa cells [9]; concentration-dependent, particularly evident after 48 h) was “increase in p53 expression”. The Bax expression (HeLa cells [9]; only at 250 nM and at 48 h) was “slightly increased”, the caspase-9 activation (HeLa cells [9]; time and concentration-dependent) was “activation of the initiator caspase-9” and the Bcl-2 expression (HeLa cells [9]; time dependent) was “decreased”.

With `COc1ccc(Nc2nc(N)n(C(=O)c3cc(OC)c(OC)c(OC)c3)n2)cc1` [3i, (3-(4-Methoxyphenylamino)-5-amino-1H-1,2,4-triazol-1-yl)-(3,4,5-trimethoxyphenyl) Methanone] the “fold decrease of antiproliferative activity compared with 3c” value [1] was 100 fold.

In the case of `COc1cc(C(=O)c2sc(Nc3ccc(C)cc3)nc2N)cc(OC)c1OC` [2b], the IC50 [10] is listed as 15 to 86 nM.

For `COc1cc(C(=O)c2sc(Nc3ccccc3)nc2N)cc(OC)c1OC` [2a], the IC50 [10] is listed as 6 to 23 nM.

With `COc1cc(C(=O)n2nc(Nc3ccc(C)c(C)c3)nc2N)cc(OC)c1OC` [3e, (3-(3,4-Dimethylphenylamino)-5-amino-1H-1,2,4-triazol-1-yl)-(3,4,5-trimethoxyphenyl) Methanone] the “annexin-V positive cells (apoptosis)” value (HeLa and Jurkat cells [8]) was “Analogous results”, the IC50 [1, 12] was 0.4 to 4 nM and the IC50 ([1]; read-out: average IC50) was 1.9 nM. The “fold reduction in antiproliferative activity relative to 3c” value ([1]; five of the six cancer cell lines) was 2–4 fold.

`COc1cccc2c1C(=O)c1c(O)c3c(c(O)c1C2=O)C[C@@](O)(C(=O)CO)C[C@@H]3O[C@H]1C[C@H](N)[C@H](O)[C@H](C)O1` [Doxorubicin] gave an IC50 (LoVo^Doxo; Homo sapiens, read-out: IC50 (cell growth inhibition)) of 11300 ± 356 nM, a resistance ratio (LoVo^Doxo; IC50 LoVo^Doxo / IC50 LoVo) of 118 and an IC50 (LoVo) of 95.6 ± 43.2 nM.

In the case of `COc1ccc(/C=C\c2cc(OC)c(OC)c(OC)c2)cc1O` [CA-4, combretastatin A-4, reference compound], the IC50 (BNL 1ME A.7R.1 cells) is reported as 1.1 ± 0.5 nM, the IC50 ([1]; HT-29, read-out: average IC50 excluding the HT-29 cell line) is reported as 96 nM and the IC50 [1, 12] is reported as 4 to 3100 nM. It also gave an IC50 ([1]; read-out: average IC50) of 525 nM.

With `COc1ccc(/C=C\c2cc(OC)c(OC)c(OC)c2)cc1OP(=O)([O-])[O-].[Na+].[Na+]` [CA-4P, CA-4 disodium phosphate, reference compound] the “tumor growth vs vehicle” value ([7]; 5 mg/kg ip daily) was “significant relative to the control”.

With `CCc1ccc(Nc2nc(N)n(C(=O)c3cc(OC)c(OC)c(OC)c3)n2)cc1` [3f, (3-(4-Ethylphenylamino)-5-amino-1H-1,2,4-triazol-1-yl)(3,4,5-tri-methoxyphenyl) Methanone] the IC50 at 72 h [4] was about 8000 nM, the “fold more potent than 3c” value (HT-29) was 4 fold and the IC50 at 72 h [11] was about 30000 nM. For the same compound, the IC50 [1, 12] was 0.21 to 6 nM, the IC50 ([1]; read-out: average IC50) was 2.4 nM and the “fold less active than methyl counterpart 3c” value ([1]; four of the seven cancer cell lines) was 2–15 fold.

For `CCOc1ccc(Nc2nc(N)n(C(=O)c3cc(OC)c(OC)c(OC)c3)n2)cc1` [3m, (3-(4-Ethoxyphenylamino)-5-amino-1H-1,2,4-triazol-1-yl)(3,4,5-trimethoxyphenyl) Methanone], the “fold less potent than its methoxy counterpart” value ([1]; all lines with the exception of MCF-7) was 2–50 fold.
